This is an account of results in ChEMBL document CHEMBL1914385, “Isolation, structure, and biological activities of Fellutamides C and D from an undescribed Metulocladosporiella (Chaetothyriales) using the genome-wide Candida albicans fitness test” (J Nat Prod, 2011).

The subject of test [1] is Candida albicans. Nature of the test: Antifungal activity against Candida albicans at 200 ug/ml after 24 hrs by NCCLS M27-P broth macrodilution method. Format: functional, organism-based.
The subject of test [2] is Candida albicans. Nature of the test: Antifungal activity against wild-type Candida albicans at 10 ug/mL after 24 hrs by NCCLS M27-P broth macrodilution method. The test is classed as functional, organism-based.
Test [3] concerns Candida albicans. The experiment in a line: Antifungal activity against Candida albicans harboring heterozygous deletion of PRE4/orf19.4230 at 10 ug/mL after 24 hrs by NCCLS M27-P broth macrodilution method. Format: functional, organism-based.
Test [4] deals with Candida albicans. Nature of the test: Antifungal activity against wild-type Candida albicans at 0.01 to 10 ug/mL after 24 hrs by NCCLS M27-P broth macrodilution method. The test is classed as functional, organism-based.
The test system of test [5] is Candida albicans. Nature of the test: Antifungal activity against Candida albicans harboring heterozygous deletion of PRE4/orf19.4230 at 0.01 to 10 ug/mL after 24 hrs by NCCLS M27-P broth macrodilution method. The test is classed as functional, organism-based.
A further test concerns Nakaseomyces glabratus. The experiment in a line: Antifungal activity against Candida glabrata MY1381 after 24 hrs by NCCLS M27-P broth macrodilution method. The test is classed as functional. As to conditions: MY1381, 24 h. The essentials:
(§1)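 MIC panel run in the fitness-test medium (modified RPMI), following an earlier published MIC method.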

The next test relates to Clavispora lusitaniae. Nature of the test: Antifungal activity against Candida lusitaniae MY1396 after 24 hrs by NCCLS M27-P broth macrodilution method. The test is classed as functional. As to conditions: MY1396, 24 h. The essentials:
as §1

For test [6], the system named is Trichophyton mentagrophytes. The experiment in a line: Antifungal activity against Trichophyton mentagrophytes MF7004 after 24 hrs by NCCLS M27-P broth macrodilution method. The test is classed as functional. Particulars: MF7004, 24 h. The gist of the method: as §1
For test [7], the system named is Candida albicans. The experiment in a line: Antifungal activity against Candida albicans 2323 after 24 hrs by NCCLS M27-P broth macrodilution method. Format: functional. Particulars: Candida albicans, 2323, 24 h. The gist of the method:
as §1

Test [8] has as its system Candida albicans. Nature of the test: Antifungal activity against Candida albicans after 24 hrs by NCCLS M27-P broth macrodilution method. The test is classed as functional.
The test system of test [9] is Candida albicans. Nature of the test: Antifungal activity against Candida albicans harboring heterozygous deletion of orf19.3168/RPN8 after 24 hrs by NCCLS M27-P broth macrodilution method. Format: functional.
Another test deals with Aspergillus fumigatus. The experiment in a line: Antifungal activity against Aspergillus fumigatus MF5668 after 24 hrs by NCCLS M27-P broth macrodilution method. The test is classed as functional. Particulars: MF5668, 24 h. The essentials: as §1
For a further test, the system named is Pichia kudriavzevii. Nature of the test: Antifungal activity against Candida krusei ATCC 6258 after 24 hrs by NCCLS M27-P broth macrodilution method. Format: functional. Particulars: ATCC 6258, 24 h. The essentials:
as §1

In test [10] the test system is Candida albicans. Nature of the test: Ratio of lactacystin IC50 to compound IC50 for Candida albicans 26S proteasome.
In a further test the test system is Candida parapsilosis. Nature of the test: Antifungal activity against Candida parapsilosis ATCC 22019 after 24 hrs by NCCLS M27-P broth macrodilution method. Format: functional. Particulars: Lodderomyces parapsilosis, ATCC 22019, 24 h. The essentials:
as §1

The subject of test [11] is Candida albicans. Nature of the test: Antifungal activity against Candida albicans harboring heterozygous deletion of orf19.4088/NUP188 after 24 hrs by NCCLS M27-P broth macrodilution method. The test is classed as functional.
The subject of test [12] is Candida albicans. The experiment in a line: Ratio of gliotoxin IC50 to compound IC50 for Candida albicans 26S proteasome.
A short description of test [13]: Inhibition of Candida albicans 26S proteasome. The gist of the method:
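Chymotrypsin-like proteasome activity measured by luminogenic Proteasome-Glo assay, with modifications. Used whole-cell extracts of exponential-phase C. albicans, about 10⁶ cell equivalents per assay.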

Test [14] relates to Candida albicans. Nature of the test: Antifungal activity against Candida albicans harboring heterozygous deletion of PRE4/orf19.4230 after 24 hrs by NCCLS M27-P broth macrodilution method. Format: functional.
The next test concerns A549. The experiment in a line: Growth inhibition of human A549 cells at 3.1 to 50000 nM.
The subject of test [15] is Candida albicans. Nature of the test: Antifungal activity against Candida albicans harboring heterozygous deletion of orf19.5378/SCL1 after 24 hrs by NCCLS M27-P broth macrodilution method. The test is classed as functional.
A further test relates to Candida tropicalis. The experiment in a line: Antifungal activity against Candida tropicalis MY1012 after 24 hrs by NCCLS M27-P broth macrodilution method. Format: functional. As to conditions: MY1012, 24 h. The essentials:
as §1

The next test relates to Staphylococcus aureus. Nature of the test: Antibacterial activity against Staphylococcus aureus MB2865. Format: functional.
Another test deals with PC-3. The experiment in a line: Growth inhibition of human PC3 cells. The test is classed as functional, cell-based. The essentials:
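PC-3 cells treated for 48 h across an 8-point dose series (final 50 000, 12 500, 3125, 781.3, 195.3, 48.8, 12.2, 3.1 nM). Viable cell mass was measured by ATP luminescence (Vialight) to give IC50.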

For orientation: MIC means the least concentration at which growth counts as inhibited. Higher therefore signals a less susceptible organism. One may read the IC50 as the midpoint of a concentration-inhibition curve. A low value points to greater potency.

Values after ≈ are worked out from the molar mass of the structure shown. Active and inactive are the calls of the source. The calls are words filed in the database; no cut-off is given here. Non-standard residues stand in square brackets, D forms with d. Residues, ends and D or L forms follow the SMILES beside them. *: point of attachment. Myristoyl = CCCCCCCCCCCCCC(=O)*; Leu(ol) = CC(C)C[C@H](N)CO

Take `CC(=O)N[C@@H](CSC(=O)[C@]1([C@@H](O)C(C)C)NC(=O)[C@H](C)[C@@H]1O)C(=O)O`: the outcome with Candida albicans [1] was inactive.

In the case of `CCCCCCCCCCCCCC(=O)N[C@@H](CC(N)=O)C(=O)N[C@@H](CCC(N)=O)C(=O)N[C@H](CO)CC(C)C` (Myristoyl-Asn-Gln-[Leu(ol)]), the outcome in the test on Candida albicans [2] and in the test with Candida albicans [3] was inactive.

Take `CCCCCCCCCCCCCC(=O)N[C@@H](CC(N)=O)C(=O)N[C@@H](CCC(N)=O)C(=O)N[C@H](C=O)CC(C)C` (Myristoyl-Asn-Gln-Leu-aldehyde): the outcome in the test on Candida albicans [4] and in the test on Candida albicans [5] was Active.

For `CCCCCCCCCCC[C@@H](O)CC(=O)N[C@@H](CC(N)=O)C(=O)N[C@H](C(=O)N[C@H](C=O)C(C)C)C(O)CC(N)=O` (stereo partly specified) [FELLUTAMIDE C], the MIC is 4 µg/mL (≈ 6.83 µM) against Nakaseomyces glabratus; 16 µg/mL (≈ 27.3 µM) against Clavispora lusitaniae; greater than 32 µg/mL in [6]; 4 µg/mL (≈ 6.83 µM) in the test with Candida albicans [7]; 1.25 µg/mL (≈ 2.13 µM) against Candida albicans [8]; 2.5 µg/mL (≈ 4.27 µM) against Candida albicans [9]. Further, the MIC was determined as 16 µg/mL (≈ 27.3 µM) in the test with Aspergillus fumigatus; 4 µg/mL (≈ 6.83 µM) with Pichia kudriavzevii; 2 µg/mL (≈ 3.41 µM) in the test on Candida parapsilosis; 2.5 µg/mL (≈ 4.27 µM) against Candida albicans [11]; 2.5 µg/mL (≈ 4.27 µM) in the test with Candida albicans [14]; 2.5 µg/mL (≈ 4.27 µM) in the test on Candida albicans [15]. Also, the MIC in the test with Candida tropicalis is 4 µg/mL (≈ 6.83 µM); in the test on Staphylococcus aureus it was greater than 32 µg/mL. Moreover, the Ratio IC50 in the test on Candida albicans [10] and in the test on Candida albicans [12] was 10 each time. Moreover, the values for the IC50 (in [13]; in the test on PC-3) were 0.2 µg/mL (≈ 0.341 µM) and 440 nM, respectively. In the test on A549, the “growth inhibition (GI)” value was “inactive”.

On to `CN1C(=O)[C@]23CC4=CC=C[C@H](O)[C@H]4N2C(=O)[C@@]1(CO)SS3` [GLIOTOXIN], for which the MIC against Candida albicans [8] was found to be 4 µg/mL (≈ 12.3 µM).

On to `CCCCCCCCCCC[C@@H](O)CC(=O)N[C@@H](CC(N)=O)C(=O)N[C@H](C(=O)N[C@H](C=O)CC(C)C)C(O)CC(N)=O` (stereo partly specified) [FELLUTAMIDE D], for which the MIC against Nakaseomyces glabratus is 8 µg/mL (≈ 13.3 µM); against Clavispora lusitaniae, 32 µg/mL (≈ 53.4 µM); in test [6] it was greater than 32 µg/mL; in the test with Candida albicans [7], 16 µg/mL (≈ 26.7 µM); in the test with Candida albicans [8], 1.25 µg/mL (≈ 2.08 µM); against Candida albicans [9] it was 10 µg/mL (≈ 16.7 µM). Moreover, the MIC is 32 µg/mL (≈ 53.4 µM) in the test with Aspergillus fumigatus; 8 µg/mL (≈ 13.3 µM) in the test on Pichia kudriavzevii; 8 µg/mL (≈ 13.3 µM) with Candida parapsilosis; 10 µg/mL (≈ 16.7 µM) in the test with Candida albicans [11]; 10 µg/mL (≈ 16.7 µM) in the test on Candida albicans [14]; 10 µg/mL (≈ 16.7 µM) against Candida albicans [15]. For the same molecule, the minimum inhibitory concentration (MIC) with Candida tropicalis is 8 µg/mL (≈ 13.3 µM); in the test with Staphylococcus aureus it was greater than 32 µg/mL. Also, the result in the test with Candida albicans [4] and in the test with Candida albicans [5] was Active. Further, the Ratio IC50 with Candida albicans [10] and in the test with Candida albicans [12] was 10 each time. In addition, the values for the 50% inhibitory concentration (IC50) (in test [13]; in the test with PC-3) were 0.2 µg/mL (≈ 0.333 µM) and 160 nM, respectively. Moreover, in the test with A549, the “growth inhibition (GI)” value was “inactive”.
